Bioassay records (PubChem BioAssay)
Only some compounds are listed: those with a hit (about 5.1% of all), similar ones and a draw of the others.
BAP1 block: inhibitors of human BAP1 deubiquitinase | recombinant BAP1, Ub-AMC hydrolysis fluorescence kinetic; stronger effect = lower value | calls only at 20 µM | 0.48% of 72,000 active;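 active = activity remaining at or below 50% of control, provided the compound also passes the data quality filters; inactive = the rest, including low values that fail the filters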;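 also: 100% = DMSO wells rate and 0% = substrate alone blank rate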
Target sequence (Q92560 whole entry, looked up): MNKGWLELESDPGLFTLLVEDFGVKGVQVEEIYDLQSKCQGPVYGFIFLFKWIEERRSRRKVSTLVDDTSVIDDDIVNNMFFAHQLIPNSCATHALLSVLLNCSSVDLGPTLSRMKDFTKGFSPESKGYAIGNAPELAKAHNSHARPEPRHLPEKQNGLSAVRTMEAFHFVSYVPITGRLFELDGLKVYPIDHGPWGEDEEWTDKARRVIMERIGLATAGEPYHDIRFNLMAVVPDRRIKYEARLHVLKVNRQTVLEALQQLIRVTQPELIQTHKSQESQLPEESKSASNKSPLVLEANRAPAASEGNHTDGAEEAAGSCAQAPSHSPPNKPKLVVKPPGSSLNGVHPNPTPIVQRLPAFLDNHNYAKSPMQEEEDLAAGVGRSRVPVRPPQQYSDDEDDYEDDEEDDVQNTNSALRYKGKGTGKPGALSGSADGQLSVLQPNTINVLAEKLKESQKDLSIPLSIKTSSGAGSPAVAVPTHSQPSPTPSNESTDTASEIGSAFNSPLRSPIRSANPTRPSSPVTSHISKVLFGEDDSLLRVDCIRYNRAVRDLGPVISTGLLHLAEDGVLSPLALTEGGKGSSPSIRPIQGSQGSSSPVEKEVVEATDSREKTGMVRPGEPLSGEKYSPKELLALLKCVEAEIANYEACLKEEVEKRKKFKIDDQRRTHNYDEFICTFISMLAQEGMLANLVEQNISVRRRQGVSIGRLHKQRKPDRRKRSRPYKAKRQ
RORA act: activators of human nuclear receptor RORA; P35398; CHO-K1 Gal4-RORA LBD luciferase reporter, luminescence; percent increase over mock-subtracted basal signal; activation, % at 10 µM; 1.5% of 65,000 active; AID 560;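 active = activation above the mean of all tested compounds plus 3 SD, cut at about 49% in these data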;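 also: 0% = DMSO-treated RORA cells and 100% = added signal equal to DMSO minus mock-transfected cells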
SF1 activator: activators of human nuclear receptor SF-1; Q13285; CHO-K1 Gal4-SF-1 LBD luciferase reporter; % increase over DMSO SF-1-specific signal; activation, % at 10 µM; 1.9% of 65,000 active;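 active = activation above the mean activation of all tested compounds plus 3 SD, cut at about 50% in these data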
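Test system: CHO-K1 cells co-transfected with Gal4 DBD–human SF-1 LBD, 5xGal4 luciferase reporter. Quantity: 4,000 cells per well. Compound: 10 µM only. Incubation: compound added 1 h post-seeding, 20 h exposure at 37 °C, 5% CO2. Detection: SteadyLite luciferase luminescence. Replication: one test per compound.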
ERa SRC1 inh: ER-alpha (human) coactivator binding inhibition | P03372 | TR-FRET ER-alpha LBD / SRC-1 peptide, estradiol-bound | 1.7% of 86,000 active | AID 629 | inhibition, % at 25.6 µM; in the data active = inhibition above about 50%;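 also: 0% = receptor plus peptide control and 100% = peptide only without receptor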
ERa coact pot: ER-alpha (human) coactivator binding potentiation; 1.3% of 86,000 active; coactivator binding (% of control), % at 25.6 µM; P03372; TR-FRET ERalpha-LBD/SRC-Cy5 coactivator binding, 2 h; 100 = basal binding, no effect; AID 639; in the data active = activity above about 200%;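 also: binding measured in presence of low estradiol as agonist stimulus; 0% = peptide alone without receptor and 100% = receptor with peptide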
ERb SRC1 inh: ER-beta (human) coactivator binding inhibition; TR-FRET ER-beta LBD / SRC1-Cy5 peptide binding; receptor agonist-loaded with 1 µM estradiol; inhibition, % at 25.6 µM; 1.3% of 86,000 active; AID 633;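 active = compounds whose percent inhibition of the receptor-coactivator binding signal exceeds about 50% in the single-dose screen, limit read from the data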;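 also: 0% = receptor plus peptide wells without compound and 100% = peptide-only wells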
Starred values were filed as active, the others as inactive; i = inactive; nt = not tested or not shown; [ ] = dose if it differs, or a comment.

SMILES | BAP1 block | RORA act | SF1 activator | ERa SRC1 inh | ERa coact pot | ERb SRC1 inh
Cc1sc(NC(=O)c2cccs2)c(C(N)=O)c1C | i | 44.8 | 50.8* | -0.5 | 116.0 | 2.8
CCCNCC1COc2ccccc2O1 (configuration not stated) | nt | nt | nt | 84.3*[fluorescence artefact?] | 49.5 | 80.4*
O=C(Nc1nc(-c2ccccc2)ns1)c1cccs1 | i | 34.1 | 75.5* | -3.8 | 101.9 | -7.5
O=C(Nc1ccccc1-c1nc2ccccc2s1)c1ccc([N+](=O)[O-])cc1 | i | nt | nt | nt | nt | nt
COC(=O)CSc1ncnc2c1sc1nc(N3CCOCC3)c3c(c12)CCCC3 | nt | nt | nt | 12.1 | 391.3*[fluorescence artefact?] | 35.8
CCOc1ccc(-c2nc(-c3cccnc3)no2)cc1 | nt | nt | nt | -9.8 | 104.5 | 0.7
CCCC(=O)Nc1nc(-c2ccc3c(c2)OCCO3)cs1 | i | 63.3* | 60.8* | nt | nt | nt
O=[N+]([O-])c1ccccc1Oc1cccc(Oc2ccccc2[N+](=O)[O-])c1 | i | nt | nt | nt | nt | nt
COc1ccc(-c2cn3c(C)c(C(=O)Nc4cccc(NC(C)=O)c4)sc3n2)cc1 | nt | -1.1 | 18.1 | 21.7 | 157.6 | 21.1
Cc1occc1C(=O)NCCCc1ccccc1 | i | -3.1 | -16.2 | 4.1 | 103.4 | 57.9*
COc1ccc(/C=N/n2cc(-c3ccccc3)nc2N)cc1 | i | 24.1 | 17.7 | 2.0 | 80.1 | 1.9
CCCCOC(=O)c1ccc(NC(=O)c2ccoc2C)cc1 | nt | 28.3 | 44.1 | -3.7 | 118.6 | 0.4
O=C(NCCCN1CCOCC1)c1ccccc1I | i | nt | nt | nt | nt | nt
Cc1cc(C)c2nc(SCC(=O)Nc3ccccc3N3CCOCC3)c(C#N)cc2c1 | nt | nt | nt | 21.1 | 353.2*[fluorescence artefact?] | 33.4
Cc1cc(Cl)ccc1NC(=O)c1ccc(N(C)S(=O)(=O)c2ccccc2)cc1 | i | nt | nt | nt | nt | nt
Cc1nn(C)c(C)c1N=Cc1c(O)ccc2ccccc12 | i | -17.6 | -4.7 | -3.9 | 95.7 | 67.6*[fluorescence artefact?]
Cc1cc(C)c(C#N)c(SCc2ccccc2)n1 | nt | nt | nt | 1.4 | 94.5 | -2.7
CCC(C(=O)Nc1cccc([N+](=O)[O-])c1)(C(F)(F)F)C(F)(F)F | i | nt | nt | nt | nt | nt
CCOc1nc(C)ccc1-c1noc(C)n1 | i | -20.1 | -10.0 | -5.0 | 110.2 | -9.0
Cc1cccc(-n2ncc3c(NCc4ccccc4)ncnc32)c1 | i | 78.1* | 82.3* | -4.4 | 131.3 | -7.6
CCOC(=O)N1CCC(NC(=O)c2cccn3c(=O)c4cc(Br)ccc4nc23)CC1 | i | 14.4 | -2.1 | 60.0*[fluorescence artefact?] | 288.3*[fluorescence artefact?] | 42.0
COc1cc(C(=O)NCC(=O)OCC(=O)c2ccc[nH]2)cc(OC)c1OC | i | 22.8 | -10.6 | 41.2 | 64.8 | 39.4
C1CCC(c2nn3c(-c4n[nH]c5c4CCC5)nnc3s2)CC1 | nt | 7.3 | -8.4 | 75.0* | 19.8 | 61.4*
CCOC(=O)c1cnc(SCc2ccc(C(C)(C)C)cc2)nc1N | nt | nt | nt | 1.8 | 94.5 | -1.3
O=C(c1nn2c(c1Cl)NC(c1cccs1)CC2C(F)(F)F)N1CCN(C(c2ccccc2)c2ccccc2)CC1 (configuration not stated) | i | nt | nt | nt | nt | nt
SMILES | BAP1 block | RORA act | SF1 activator | ERa SRC1 inh | ERa coact pot | ERb SRC1 inh
O=C(Nc1nc2c(cc3c4c(cccc42)CC3)s1)c1ccc(S(=O)(=O)N2CCc3ccccc32)cc1 | i | nt | nt | nt | nt | nt
c1ccc(-c2ccccc2-c2nc(-c3ccncc3)no2)cc1 | i | -22.1 | -7.3 | -9.0 | 96.5 | -9.4
CN(C)c1nc(N/N=C\c2ccc(Cl)c([N+](=O)[O-])c2)nc(Nc2ccc(F)cc2)n1 | nt | nt | nt | 78.4* | 101.7 | 31.4
Cc1cc(C(=O)CSc2nc3ccccc3n2CCC#N)c(C)n1Cc1cccs1 | i | -2.3 | 18.7 | 6.8 | 273.1* | 19.8
CCN(CC)C(=O)CSc1nc(N)c(C#N)c(-c2cccs2)c1C#N | nt | nt | nt | 17.3 | 221.5*[fluorescence artefact?] | 1.7
COc1ccc2c(Cl)c(C(=O)NC3CCS(=O)(=O)C3)sc2c1 (configuration not stated) | i | 35.4 | 49.5* | -0.4 | 113.5 | -4.5
CCCCSc1nc2c(c(=O)[nH]1)C1(CCCCC1)Cc1ccccc1-2 | i | nt | nt | nt | nt | nt
CCC(C)C(=O)N1c2ccccc2C(N(C(=O)COc2ccccc2)c2ccccc2)CC1C (configuration not stated) | i | nt | nt | nt | nt | nt
COC(=O)c1cccc(C(=O)Nc2ccc(I)cc2)n1 | i | nt | nt | nt | nt | nt
CC1=C(C(=O)OC(C)C)C(c2ccccc2Br)C2=C(CC(C)(C)CC2=O)N1 (configuration not stated) | i | nt | nt | nt | nt | nt
O=C(Nc1ccc(-c2nc3ccccc3o2)cc1)c1ccc([N+](=O)[O-])o1 | i | nt | nt | nt | nt | nt
COc1ccc(C(=O)CSc2nnc(-c3ccc(C)cc3)o2)cc1 | i | -19.8 | 0.8 | 51.4*[fluorescence artefact?] | 98.9 | 23.8
O=C1NCCCC2c3c(cc(Br)c(O)c3Br)OC12N1CCOCC1 (configuration not stated) | i | 15.2 | 12.2 | 13.7 | 62.0 | 25.0
C=CCn1c(=N)n(CC(O)c2ccc(C)cc2)c2ccccc21 (configuration not stated) | i | nt | nt | nt | nt | nt
Brc1ccc2c(c1)c1nc3ccccc3nc1n2CCN1CCOCC1 | i | 15.7 | 24.8 | 55.8*[fluorescence artefact?] | 99.5 | 44.8
CCOC(=O)c1sc(NC(=O)c2ccc3ncsc3c2)nc1C | i | 20.1 | 76.5* | 22.9 | 473.3* | 28.7
CCCc1nc2c(sc3nc4c(cc32)COC(C)(C)C4)c(=O)n1Cc1ccco1 | i | -1.1 | -30.2 | 17.7 | 114.0 | 35.7
CC1(C)Cc2c(sc3c2c2ncnn2c2nnc(SCC(=O)NCc4ccco4)n32)CO1 | i | 14.9 | -6.4 | -1.7 | 115.7 | 74.4*[fluorescence artefact?]
COC(=O)c1c(-c2ccncc2)csc1NC(=O)c1ccoc1C | i | 47.7 | 64.5* | 8.1 | 320.8* | 2.6
COc1ccc(CCn2c(=N)c(C(=O)NCc3ccco3)cc3c(=O)n4ccccc4nc32)cc1OC | i | -1.1 | -5.7 | 35.3 | 67.2 | 33.6
CCOC(=O)Cc1csc(SCC(=O)Nc2sc3c(c2C(N)=O)CCC3)n1 | nt | 4.8 | 2.8 | 91.8*[fluorescence artefact?] | 61.4 | 81.9*[fluorescence artefact?]
Cc1cccc(N2CSC3=C(C#N)C(c4ccc(C)o4)CC(=O)N3C2)c1 (configuration not stated) | i | 9.2 | 27.4 | 82.7* | 60.4 | 68.1*[fluorescence artefact?]
O=C(Nc1ccc(-c2csc(-c3ccccc3)n2)cc1)c1ccc(Br)cc1 | i | nt | nt | nt | nt | nt
O=C1CC(c2ccco2)Cc2nc(Nc3nc(-c4ccccc4)c4ccccc4n3)ncc21 (configuration not stated) | nt | 7.3 | -15.9 | 43.1 | 97.9 | 51.2*[fluorescence artefact?]
Cc1c(-c2nc(N)nc(Nc3ccccc3F)n2)oc2ccccc12 | i | 107.8* | 72.8* | -3.1 | 130.6 | 0.9
SMILES | BAP1 block | RORA act | SF1 activator | ERa SRC1 inh | ERa coact pot | ERb SRC1 inh
O=c1c2[nH]c3ccccc3c2ncn1C1CCCCC1 | i | 61.1* | 20.5 | 2.8 | 107.4 | -0.3
S=C(c1ccc(-c2cc(Cl)ccc2Cl)o1)N1CCOCC1 | i | -2.6 | 26.8 | -11.8 | 82.8 | -5.4
O=C(Nc1ccc2nn(-c3ccccc3)nc2c1)c1cccnc1 | i | 45.9 | 60.6* | 40.3 | 189.8 | 29.4
O=C(NCCCN1CCc2ccccc2C1)C1CCN(c2nnc(-n3cccc3)s2)CC1 | i | -15.1 | -12.0 | 72.1*[fluorescence artefact?] | 88.4 | 33.4
NC(=O)c1ccsc1NC(=O)c1cccs1 | i | 67.6* | 54.9* | -0.1 | 113.6 | 2.4
COc1ccc(C(O)P(=O)(O)CCc2ccccc2)cc1 (configuration not stated) | i | 52.3* | -7.8 | -2.0 | 116.6 | -9.2
CCC(=O)Nc1nonc1-c1nc2ccccc2n1Cc1ccc(Cl)c(Cl)c1 | i | 4.4 | -14.2 | 57.8*[fluorescence artefact?] | 109.3 | 51.4*[fluorescence artefact?]
